{"data": "Measurements of several laboratories", "NPSR1": "Neuropeptide S receptor (NPSR1, Homo sapiens, UniProt Q6W5P4)", "SLC6A2": "Sodium-dependent noradrenaline transporter (SLC6A2, Homo sapiens, UniProt P23975)", "GRM3": "Metabotropic glutamate receptor 3 (GRM3, Homo sapiens, UniProt Q14832)", "Fructose-1,6-bisphosphatase 1": "Fructose-1,6-bisphosphatase 1 (Mus musculus, UniProt Q9QXD6)", "PTPN12": "Tyrosine-protein phosphatase non-receptor type 12 (PTPN12, Homo sapiens, UniProt Q05209)", "TPR": "Trypanothione reductase (TPR, Trypanosoma cruzi, UniProt P28593)", "Aldo-keto reductase family 1 member A1": "Aldo-keto reductase family 1 member A1 (Rattus norvegicus, UniProt P51635)", "Dual specificity calcium/calmodulin-dependent 3',5'-cyclic nucleotide phosphodiesterase 1B": "Dual specificity calcium/calmodulin-dependent 3',5'-cyclic nucleotide phosphodiesterase 1B (Homo sapiens, UniProt Q01064)"}
{"SMILES": "COc1cccc(C2c3c(ncn(-c4ccncc4)c3=N)Oc3ccc4ccccc4c32)c1 (stereo not drawn)", "target": "NPSR1", "assay": "cAMP, antagonist, TR-FRET", "IC50 [µM]": 19.4}
{"SMILES": "Fc1ccc(C(c2ccc(F)cc2)c2nnnn2CCCCN2CCC(Cc3ccc(Cl)c(Cl)c3)CC2)cc1", "target": "SLC6A2", "assay": "transporter uptake, inhibitor", "IC50 [µM]": 0.521}
{"SMILES": "COc1cccc(C2c3c(ncn(-c4cccc(C)c4)c3=N)Oc3ccc4ccccc4c32)c1 (stereo not drawn)", "target": "NPSR1", "assay": "calcium signal, antagonist", "IC50 [µM]": 4.38}
{"SMILES": "COc1ccc(-c2cc(C(N)=O)ncc2OCc2ccc(OC)nc2)c(F)c1", "target": "GRM3", "assay": "ion flux, antagonist", "IC50 [µM]": "> 10"}
{"SMILES": "OC[C@@H]1[C@@H](O)[C@H](O)[C@@H](O)[C@@H]2O[C@H]12", "target": "bglA (Thermotoga maritima, UniProt Q08638)", "assay": "enzyme activity, inhibitor", "conditions": "pH 6.8, with preincubation", "IC50 [µM]": 0.37}
{"SMILES": "NC(=O)c1cccc(-c2cccc(OC(=O)NC3CCCCC3)c2)c1", "target": "Cocaine esterase (CES2, Homo sapiens, UniProt O00748)", "assay": "enzyme activity, inhibitor", "IC50 [µM]": 0.072}
{"SMILES": "CC(C)Cc1sc(N)nc1-c1ccc(P(=O)(O)O)o1", "target": "Fructose-1,6-bisphosphatase 1", "assay": "enzyme activity, inhibitor", "IC50 [µM]": 0.3}
{"SMILES": "COc1ccc(-c2cc(C(N)=O)ncc2OCc2cn(C)cn2)c(F)c1", "target": "GRM3", "assay": "ion flux, antagonist", "IC50 [µM]": "> 10"}
{"SMILES": "O=C(O)c1cc(O)c2c(c1)[C@H]([C@H]1c3cc(C(=O)O)cc(O)c3C(=O)c3c(O[C@@H]4O[C@H](CO)[C@@H](O)[C@H](O)[C@H]4O)cccc31)c1cccc(O[C@@H]3O[C@H](CO)[C@@H](O)[C@H](O)[C@H]3O)c1C2=O", "target": "PTPN12", "assay": "enzyme activity, inhibitor, fluorescence", "IC50 [µM]": 0.4}
{"SMILES": "C1CNCCN1", "target": "TPR", "assay": "enzyme activity, inhibitor, absorbance", "IC50 [µM]": "> 100"}
{"SMILES": "N=c1n(CCN2CCCCC2)c2ccccc2n1CC(O)COc1ccccc1 (stereo not drawn)", "target": "TPR", "assay": "enzyme activity, inhibitor", "IC50 [µM]": "≤ 10"}
{"SMILES": "CCN(CC)C(=S)SSC(=S)N(CC)CC", "target": "PTPN12", "assay": "enzyme activity, inhibitor, fluorescence", "IC50 [µM]": "> 500"}
{"SMILES": "COc1cccc(C2c3c(ncn(-c4ccccc4C)c3=N)Oc3ccc4ccccc4c32)c1 (stereo not drawn)", "target": "NPSR1", "assay": "cAMP, antagonist, TR-FRET", "IC50 [µM]": 9.72}
{"SMILES": "COc1ccc(-c2cc(C(N)=O)ncc2OCc2ccnc(C)c2)c(F)c1", "target": "GRM3", "assay": "ion flux, antagonist", "IC50 [µM]": "> 10"}
{"SMILES": "O=C(Oc1cc(O)cc2c1C[C@@H](OC(=O)c1cc(O)c(O)c(O)c1)[C@@H](c1cc(O)c(O)c(O)c1)O2)c1cc(O)c(O)c(O)c1", "target": "PTPN12", "assay": "enzyme activity, inhibitor, fluorescence", "IC50 [µM]": 0.02}
{"SMILES": "Clc1ccc(C(c2ccccc2)c2nnnn2CCCCN2CCC(CCCc3ccccc3)CC2)cc1 (stereo not drawn)", "target": "SLC6A2", "assay": "transporter uptake, inhibitor", "IC50 [µM]": 0.232}
{"SMILES": "O=C(O)C1=CC(=C(c2ccc(O)c(C(=O)O)c2)c2ccc(O)c(C(=O)O)c2)C=CC1=O", "target": "TPR", "assay": "enzyme activity, inhibitor, absorbance", "IC50 [µM]": 0.176}
{"SMILES": "O=C1c2ccccc2C(=O)c2c(O)c(O)cc(O)c21", "target": "PTPN12", "assay": "enzyme activity, inhibitor, fluorescence", "IC50 [µM]": 7}
{"SMILES": "Cc1ccc(OCC(O)Cn2c(=N)n(CCN3CCCCC3)c3ccccc32)cc1 (stereo not drawn)", "target": "TPR", "assay": "enzyme activity, inhibitor", "IC50 [µM]": "≤ 10"}
{"SMILES": "Clc1ccc(C(c2ccccc2)c2nnnn2CCCN2CCC(CCCc3ccccc3)CC2)cc1 (stereo not drawn)", "target": "SLC6A2", "assay": "transporter uptake, inhibitor", "IC50 [µM]": 0.527}
{"SMILES": "COc1ccc2nc(/N=C3/NC(=O)C(=Cc4cc(OC)c(O)c(OC)c4)S3)sc2c1", "target": "Aldo-keto reductase family 1 member A1", "assay": "enzyme activity, inhibitor, absorbance", "conditions": "pH 7.2", "IC50 [µM]": 42.1}
{"SMILES": "COc1cccc(C2c3c(ncn(-c4cccc(C#N)c4)c3=N)Oc3ccc4ccccc4c32)c1 (stereo not drawn)", "target": "NPSR1", "assay": "cAMP, antagonist, TR-FRET", "IC50 [µM]": 19.4}
{"SMILES": "COc1ccc2nc(/N=C3/NC(=O)C(=Cc4cc(I)c(O)c(OC)c4)S3)sc2c1", "target": "Aldo-keto reductase family 1 member A1", "assay": "enzyme activity, inhibitor, absorbance", "conditions": "pH 7.2", "IC50 [µM]": "> 50"}
{"SMILES": "O=C(Nc1ccn(Cc2ccc(O)cc2C(F)(F)F)n1)c1c(F)cccc1F", "target": "Short transient receptor potential channel 3 (TRPC3, Homo sapiens, UniProt Q13507)", "assay": "ion current, inhibitor", "IC50 [µM]": "> 10"}
{"SMILES": "Nc1c(Cl)cccc1C(=O)Nc1ccccc1C(=O)O", "target": "srtA (Staphylococcus aureus, UniProt Q2FV99)", "assay": "enzyme activity, inhibitor", "IC50 [µM]": 59.7}
{"SMILES": "COc1cccc(C2c3c(ncn(-c4ccccc4OC)c3=N)Oc3ccc4ccccc4c32)c1 (stereo not drawn)", "target": "NPSR1", "assay": "calcium signal, antagonist", "IC50 [µM]": 1.1}
{"SMILES": "COc1ccc(-c2cc(C(N)=O)ncc2OCc2ccncc2)c(F)c1", "target": "GRM3", "assay": "ion flux, antagonist", "IC50 [µM]": "> 10"}
{"SMILES": "N=c1c2c(ncn1Cc1ccccc1)Oc1ccc3ccccc3c1C2c1ccccc1 (stereo not drawn)", "target": "NPSR1", "assay": "cAMP, antagonist, TR-FRET", "IC50 [µM]": 3.07}
{"SMILES": "N=c1n(CCN2CCCCC2)c2ccccc2n1CC(O)COc1ccc(Cl)cc1Cl (stereo not drawn)", "target": "TPR", "assay": "enzyme activity, inhibitor", "IC50 [µM]": "≤ 10"}
{"SMILES": "CO/N=C(\\C(=O)N[C@@H]1C(=O)N2C(C(=O)O)=C(COC(C)=O)CS[C@H]12)c1csc(N)n1", "target": "PTPN12", "assay": "enzyme activity, inhibitor, fluorescence", "IC50 [µM]": 70}
{"SMILES": "O=P(O)(O)OC[C@H]1O[C@@](CO)(OP(=O)(O)O)[C@@H](O)[C@@H]1O", "target": "Fructose-1,6-bisphosphatase 1", "assay": "enzyme activity, inhibitor", "IC50 [µM]": 1.69}
{"SMILES": "OC(c1ccccc1)c1ccccc1", "target": "TPR", "assay": "enzyme activity, inhibitor, absorbance", "IC50 [µM]": "> 100"}
{"SMILES": "O=C1NC(=O)/C(=C/c2ccc(OCCNc3nc4c(cnn4C4CCCC4)c(=O)[nH]3)c(F)c2)S1", "target": "Dual specificity calcium/calmodulin-dependent 3',5'-cyclic nucleotide phosphodiesterase 1B", "assay": "enzyme activity, inhibitor", "IC50 [µM]": 0.0065}
{"SMILES": "ClCCOC(c1ccccc1)c1ccccc1", "target": "TPR", "assay": "enzyme activity, inhibitor, absorbance", "IC50 [µM]": 82.9}
{"SMILES": "COc1ccc2nc(/N=C3/NC(=O)C(=Cc4ccccc4)S3)sc2c1", "target": "Aldo-keto reductase family 1 member A1", "assay": "enzyme activity, inhibitor, absorbance", "conditions": "pH 7.2", "IC50 [µM]": "> 50"}
{"SMILES": "O=S(=O)(Nc1nc2cc(Cl)ccc2o1)c1cc(Cl)ccc1Cl", "target": "Fructose-1,6-bisphosphatase 1", "assay": "enzyme activity, inhibitor", "IC50 [µM]": 4.58}
{"SMILES": "N=c1n(CCOc2ccccc2)c2ccccc2n1CCN1CCCCC1", "target": "TPR", "assay": "enzyme activity, inhibitor", "IC50 [µM]": "≤ 10"}
{"SMILES": "OC1c2ccccc2CCc2ccccc21", "target": "TPR", "assay": "enzyme activity, inhibitor, absorbance", "IC50 [µM]": "> 100"}
{"SMILES": "CC(=O)N[C@@H](Cc1c[nH]c2ccccc12)C(=O)N[C@@H](CCC(=O)C=[N+]=[N-])C(=O)OC(C)C", "target": "Glutaminase kidney isoform, mitochondrial (GLS, Homo sapiens, UniProt O94925)", "assay": "enzyme activity, inhibitor, radiometric", "IC50 [µM]": "> 1000"}
{"SMILES": "Cc1cnc(-c2ccc(-c3ccc(NC(=O)Nc4c(F)cc(F)cc4F)cc3F)c3c2C(=O)NC3)[nH]1", "target": "Serine/threonine-protein kinase 10 (STK10, Homo sapiens, UniProt O94804)", "assay": "enzyme activity, inhibitor", "IC50 [µM]": 0.0433}
{"SMILES": "Cc1ccc(C(=O)Nc2ccc(S(=O)(=O)O)c3cc(S(=O)(=O)O)cc(S(=O)(=O)O)c23)cc1NC(=O)c1cccc(NC(=O)Nc2cccc(C(=O)Nc3cc(C(=O)Nc4ccc(S(=O)(=O)O)c5cc(S(=O)(=O)O)cc(S(=O)(=O)O)c45)ccc3C)c2)c1", "target": "PTPN12", "assay": "enzyme activity, inhibitor", "IC50 [µM]": 11}
{"SMILES": "COc1ccc2c(Oc3ccc4c(C(=O)Nc5ccccc5N)cccc4c3)ccnc2c1", "target": "Fibroblast growth factor receptor 1 (FGFR1, Homo sapiens, UniProt P11362)", "assay": "enzyme activity, inhibitor", "IC50 [µM]": "> 0.5"}
{"SMILES": "O=C1c2ccccc2-c2cccc3cccc1c23", "target": "PTPN12", "assay": "enzyme activity, inhibitor", "IC50 [µM]": "> 150"}
{"SMILES": "N=c1c2c(ncn1-c1ccccc1)Oc1ccc3ccccc3c1C2c1ccc2c(c1)OCCO2 (stereo not drawn)", "target": "NPSR1", "assay": "cAMP, antagonist, TR-FRET", "IC50 [µM]": 3.07}
{"SMILES": "COc1ccc(-c2nsc(NC(=O)[C@@H]3C[C@H]3C)c2C)cc1", "target": "GRM3", "assay": "calcium signal, antagonist", "IC50 [µM]": "> 12.5"}
{"SMILES": "COc1ccc(C2=NN(C3CCCCCC3)C(=O)[C@@H]3CC=CC[C@H]23)cc1-c1ccc(C(N)=O)cc1 (relative stereo)", "target": "Dual specificity calcium/calmodulin-dependent 3',5'-cyclic nucleotide phosphodiesterase 1B", "assay": "enzyme activity, inhibitor", "IC50 [µM]": "> 10"}
{"SMILES": "COc1ccc(-c2cc(C(N)=O)ncc2OCc2ccnc(OC)c2)c(F)c1", "target": "GRM3", "assay": "ion flux, antagonist", "IC50 [µM]": "> 10"}
{"SMILES": "Fc1ccc(C(c2ccc(F)cc2)c2nnnn2CCCCN2CCC(c3ccccc3)CC2)cc1", "target": "SLC6A2", "assay": "transporter uptake, inhibitor", "IC50 [µM]": 0.675}
{"SMILES": "COc1ccc(/C=C2\\SC(=Nc3nc4ccc(OC)cc4s3)NC2=O)cc1", "target": "Aldo-keto reductase family 1 member A1", "assay": "enzyme activity, inhibitor, absorbance", "conditions": "pH 7.2", "IC50 [µM]": 4.21}
{"SMILES": "CN1CCN(c2ccc(Nc3ncc4cc(C#N)c(=O)n(C5CCCC5)c4n3)cc2)CC1", "target": "MAP kinase-interacting serine/threonine-protein kinase 2 (MKNK2, Homo sapiens, UniProt Q9HBH9)", "assay": "enzyme activity, inhibitor", "IC50 [µM]": 4.41}
{"SMILES": "CSc1ccc(/C=C2/C(C)=C(CC(=O)O)c3cc(F)ccc32)cc1", "target": "Dual specificity calcium/calmodulin-dependent 3',5'-cyclic nucleotide phosphodiesterase 1B", "assay": "enzyme activity, inhibitor", "IC50 [µM]": "> 100"}
{"SMILES": "c1ccc(CCC2CCN(CCCn3nnnc3C(c3ccccc3)c3ccccc3)CC2)cc1", "target": "SLC6A2", "assay": "transporter uptake, inhibitor", "IC50 [µM]": 0.41}
{"SMILES": "COc1ccccc1C1c2c(ncn(-c3ccccc3)c2=N)Oc2ccc3ccccc3c21 (stereo not drawn)", "target": "NPSR1", "assay": "calcium signal, antagonist", "IC50 [µM]": 5.52}
{"SMILES": "NCCCc1ccccc1", "target": "TPR", "assay": "enzyme activity, inhibitor, absorbance", "IC50 [µM]": "> 100"}
